Test results: publication PMC3940414 (Journal of Medicinal Chemistry, 2014)
Entries after “also recorded” stand apart in the source; their conditions may differ. Where two headings read alike, the source gives them in different places.

Columns and labels:
rFAAH [1] = biological target: T1, rFAAH (Rattus norvegicus, UniProt P97612); assay type: biochemical
T1 sequence (P97612 30-579 limits assumed): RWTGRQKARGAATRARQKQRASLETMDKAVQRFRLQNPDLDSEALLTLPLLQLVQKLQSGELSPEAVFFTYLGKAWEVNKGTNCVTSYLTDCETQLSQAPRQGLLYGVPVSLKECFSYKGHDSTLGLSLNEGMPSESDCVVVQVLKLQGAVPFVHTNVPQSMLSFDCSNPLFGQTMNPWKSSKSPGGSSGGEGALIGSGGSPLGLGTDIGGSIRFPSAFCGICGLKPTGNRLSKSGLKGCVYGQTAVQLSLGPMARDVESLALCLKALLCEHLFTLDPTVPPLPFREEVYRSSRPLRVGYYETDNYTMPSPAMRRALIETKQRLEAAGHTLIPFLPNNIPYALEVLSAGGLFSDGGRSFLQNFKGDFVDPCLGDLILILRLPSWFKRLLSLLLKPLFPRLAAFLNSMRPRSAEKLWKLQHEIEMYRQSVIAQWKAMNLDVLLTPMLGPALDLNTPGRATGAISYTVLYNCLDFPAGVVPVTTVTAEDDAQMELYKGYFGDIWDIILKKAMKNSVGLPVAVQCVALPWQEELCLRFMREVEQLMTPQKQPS

[2] = Recovery of thioesters from assay buffer and enzymatic assays; assay type: physicochemical; conditions: for recovery from the assay buffer: 6 h
rFAAH [3] = biological target: T1, rFAAH; experiment: Lineweaver–Burk kinetic analysis; assay type: biochemical; conditions: after 3 h preincubation with the enzyme
[4] = biological target: T2, purified recombinant rat FAAH (Rattus norvegicus, UniProt P97612); experiment: Reversibility of FAAH inhibition by dialysis dilution; assay type: biochemical; conditions: 3 h preincubation 22 °C, then dialysis 4 °C, 18 h, 370-fold, pH 9
T2 sequence (P97612 30-579 limits assumed): T1 sequence (P97612 30-579 limits assumed)
Method in brief: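 Purified recombinant rat FAAH (E. coli-expressed) in pH 9.0 Tris/EDTA/glycerol/Triton X-100/Hepes buffer, preincubated 3 h at 22 °C with test compound (final 80, 100 or 150 nM) or DMSO. Triplicate pre-dialysis activity assay, then dialysis (10 000 MW cutoff) against PBS, 4 °C, 18 h, stirred. Post-dialysis activity assayed in triplicate and expressed as % of DMSO control.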

analgesia = conditions: cited from earlier work
[5] = tested on: human ether-a-go-go related gene product (hERG); conditions: background statement, ref not given; cited from earlier work
[6] = tested on: common P450 metabolism enzymes; conditions: background statement, ref not given; cited from earlier work
cannabinoid CB1 receptor = conditions: background statement, ref not given; cited from earlier work
cannabinoid CB2 receptor = conditions: background statement, ref not given; cited from earlier work
[7] = tested on: lipid amides in the brain; conditions: mice, i.p.; cited from earlier work
[8] = tested on: vanilloid (TRP) receptors; conditions: background statement, ref not given; cited from earlier work
[9] = tested on: endogenous brain levels of FAAH substrates (AEA, OEA, PEA); experiment: Brain lipid levels after i.p. inhibitor administration; assay type: in vivo; conditions: mice, 3 h post i.p. 30 mg/kg, relative to reversible inhibitor 2
neuropathic pain = conditions: cited from earlier work
[10] = enzyme–inhibitor preincubation 0–6 h

time-dependent change of inhibition potency (in words) (rFAAH [1]; [10])	mode of inhibition (Lineweaver–Burk) (rFAAH [3])	Compound	recovery of enzyme activity after dialysis dilution [4]	increase of brain anandamide levels over that of 2 [9]	other results
	reversible, competitive	CSC(=O)CCCCc1cnc(C(=O)CCCCCCc2ccccc2)o1 [compound 25]			recovery from the assay buffer [2]: recovered unchanged
	reversible, competitive	CSC(=O)c1ccc(-c2cnc(C(=O)CCCCCCc3ccccc3)o2)nc1 [compound 5]			time-dependent change of inhibition potency (in words) (rFAAH [1]): did not exhibit this time-dependent increase; recovery from the assay buffer [2]: recovered unchanged; recovery from enzymatic assays ([2]; enzymatic assays): recovered unchanged
	reversible, competitive	CSC(=O)Cc1ccc(-c2cnc(C(=O)CCCCCCc3ccccc3)o2)nc1 [compound 16]			time-dependent change of inhibition potency (in words) (rFAAH [1]): did not exhibit this time-dependent increase
did exhibit increases in potency	noncompetitive	COC(=N)Cc1ccc(-c2cnc(C(=O)CCCCCCc3ccccc3)o2)nc1 [compound 17]	do not appear to be even slowly reversible		
	reversible, competitive	COC(=O)c1ccc(-c2cnc(C(=O)CCCCCCc3ccccc3)o2)nc1 [compound 3]			

Continued, compound first:

Compound	time-dependent change of inhibition potency (in words) (rFAAH [1]; [10])	mode of inhibition (Lineweaver–Burk) (rFAAH [3])	recovery of enzyme activity after dialysis dilution [4]	increase of brain anandamide levels over that of 2 [9]	other results
O=C(CCCCCCc1ccccc1)c1ncc(-c2ccc(CCl)cn2)o1 [compound 12]	insensitive to preincubation				
N#C/C=C/c1ccc(-c2cnc(C(=O)CCCCCCc3ccccc3)o2)nc1 [compound 19]		mixed kinetics	did not restore enzyme activity		
O=C(CCCCCCc1ccccc1)c1ncc(-c2ccccn2)o1 [compound 2]	does not display time-dependent inhibition	reversible, competitive	restored full enzyme activity; also recorded: nearly full recovery of enzyme activity		analgesic effect (analgesia): induces analgesia; inhibition of hERG [5]: does not significantly inhibit; inhibition of common P450 metabolism enzymes [6]: does not significantly inhibit; binding to CB1 receptor (cannabinoid CB1 receptor): does not bind; binding to CB2 receptor (cannabinoid CB2 receptor): does not bind; duration of elevation of brain lipid amides [7]: 2 to 3 h; binding to vanilloid (TRP) receptors [8]: does not bind
N#CCc1ccc(-c2cnc(C(=O)CCCCCCc3ccccc3)o2)nc1 [compound 14]	did exhibit increases in potency	noncompetitive	failing to restore FAAH activity; also recorded: little or no recovery of enzyme activity	approximately 2 fold	activity in a mouse model of neuropathic pain (neuropathic pain): long acting in vivo activity; duration of elevation of brain lipid amides [7]: > 6 h; time of peak brain lipid amide levels [7]: 1.5 to 3 h
CCOC(=O)/C=C/c1ccc(-c2cnc(C(=O)CCCCCCc3ccccc3)o2)nc1 [compound 18]		mixed kinetics	did not restore enzyme activity		
C[S+]([O-])/C=C/c1ccc(-c2cnc(C(=O)CCCCCCc3ccccc3)o2)nc1 (stereo not shown) [compound 22]		noncompetitive		approximately 2 fold	
N#Cc1ccc(-c2cnc(C(=O)CCCCCCc3ccccc3)o2)nc1 [compound 7]					time-dependent change of inhibition potency (in words) (rFAAH [1]): did not display time-dependent increases in potency
CCOS(=O)(=O)/C=C/c1ccc(-c2cnc(C(=O)CCCCCCc3ccccc3)o2)nc1 [compound 20]		noncompetitive		approximately 2 fold	
O=C(CCCCCCc1ccccc1)c1ncc(-c2ccc(CBr)cn2)o1 [compound 11]	most pronounced time-dependent increase in potency	noncompetitive	failing to restore FAAH activity; also recorded: little or no recovery of enzyme activity	approximately 2 fold	activity in a mouse model of neuropathic pain (neuropathic pain): long acting in vivo activity; duration of elevation of brain lipid amides [7]: > 6 h; time of peak brain lipid amide levels [7]: 1.5 to 3 h
CS(=O)(=O)/C=C/c1ccc(-c2cnc(C(=O)CCCCCCc3ccccc3)o2)nc1 [compound 21]		noncompetitive		approximately 2 fold	
COC(=N)c1ccc(-c2cnc(C(=O)CCCCCCc3ccccc3)o2)nc1 [compound 8]					time-dependent change of inhibition potency (in words) (rFAAH [1]): did not display time-dependent increases in potency
